The values that follow come from publication PMC2806602 (The Journal of neuroscience : the official journal of the …, 2009).

Where a chain is given by its changes, count along the chain named. Entries after “also recorded” stand apart in the source; their conditions may differ.

Assay [1] addresses T1, GluRδ2^Wt (Rattus norvegicus, UniProt Q63226).
T1 sequence (Q63226 24-1007): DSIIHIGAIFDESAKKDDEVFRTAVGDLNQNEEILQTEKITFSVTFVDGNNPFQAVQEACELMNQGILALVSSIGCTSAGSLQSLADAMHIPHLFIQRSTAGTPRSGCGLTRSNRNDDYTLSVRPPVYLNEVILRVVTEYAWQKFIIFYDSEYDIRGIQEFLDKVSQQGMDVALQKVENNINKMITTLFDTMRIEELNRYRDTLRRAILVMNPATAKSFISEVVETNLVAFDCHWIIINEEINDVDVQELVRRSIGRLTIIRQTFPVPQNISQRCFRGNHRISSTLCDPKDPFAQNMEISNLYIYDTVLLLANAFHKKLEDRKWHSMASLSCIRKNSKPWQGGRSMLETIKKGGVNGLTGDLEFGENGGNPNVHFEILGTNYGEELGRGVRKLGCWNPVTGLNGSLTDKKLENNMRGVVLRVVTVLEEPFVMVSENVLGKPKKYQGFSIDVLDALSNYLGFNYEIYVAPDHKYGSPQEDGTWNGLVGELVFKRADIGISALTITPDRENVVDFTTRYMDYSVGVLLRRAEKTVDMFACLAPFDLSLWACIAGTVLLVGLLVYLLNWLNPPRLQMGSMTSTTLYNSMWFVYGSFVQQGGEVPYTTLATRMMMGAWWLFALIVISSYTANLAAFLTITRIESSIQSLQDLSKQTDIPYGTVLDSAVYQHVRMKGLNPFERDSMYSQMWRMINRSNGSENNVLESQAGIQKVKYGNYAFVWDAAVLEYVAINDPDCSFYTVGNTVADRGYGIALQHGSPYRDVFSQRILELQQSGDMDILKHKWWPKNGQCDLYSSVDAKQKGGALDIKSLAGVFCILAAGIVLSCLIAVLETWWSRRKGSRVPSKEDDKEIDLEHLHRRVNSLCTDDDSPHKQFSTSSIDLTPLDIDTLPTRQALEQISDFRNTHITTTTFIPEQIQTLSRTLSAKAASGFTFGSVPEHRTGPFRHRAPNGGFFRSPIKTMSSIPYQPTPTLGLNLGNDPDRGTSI
The experiment in a line: Two-electrode voltage-clamp recordings in Xenopus oocytes expressing GluRδ2^Wt. Format: cell-based. An outline of the steps:
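Oocytes injected with wild-type receptor cRNA the day after excision and collagenase treatment. Two-electrode voltage clamp at −40 mV and 23°C, 24–72 h post-injection. Bath: 90 mM NaCl, 3 mM KCl, 0.5 mM BaCl2, 10 mM HEPES, pH 7.6. Ba2+ was replaced by 0.5 mM Mg2+, Zn2+, Mn2+, Sr2+ or Ca2+, or Ca2+ was raised stepwise. Choline or NMDG chloride kept osmolarity and Cl− constant. Baseline was current without Ca2+.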

Assay [2] addresses T1, GluRδ2^Wt. The settings on record: ref Naur et al., 2007; cited from earlier work.
Assay [3] deals with T2, GluRδ2^Wt P528C+L789C+C811S (Rattus norvegicus, UniProt Q63226, C811S/L789C/P528C).
T2 sequence (Q63226 24-1007 P528C/L789C/C811S): T1 sequence (Q63226 24-1007) with P505C, L766C, C788S
Format: cell-based. The following applies: data not shown.

On to `[Ca+2]` [Ca^2+, calcium], for which, in assay [1] (0.5 mM Ba^2+ exchanged with 0.5 mM of the divalent cation), the “effect of divalent cation on currents at GluRδ2^Wt” value is on record as “no changes were observed”. Also, the “effect of extracellular Ca^2+ on baseline currents at GluRδ2^Wt” value in assay [1] (increasing concentrations of Ca^2+) is “insensitive; also recorded: did not induce current”.

As to `N[C@H](CO)C(=O)O` [D-serine], the “activation of currents at recombinant GluRδ2^Wt by D-serine” value in assay [2] was “fails to activate currents”. Moreover, the “response to D-serine” value in assay [3] is “Neither the C811S mutation nor the triple P528C+L789C+C811S mutation resulted in measurable responses”.
